# Results from ChEMBL document CHEMBL1137858, “Formation of squaric acid amides of anthracycline antibiotics. Synthesis and cytotoxic properties” (Bioorg Med Chem Lett, 2004).
# What was measured:
# [1] = system: MCF7; experiment: Percent control of human mammary adenocarcinoma MCF-7 cell line proliferation at 3 ng/mL; assay type: functional
# In short: (§1)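 MCF-7 human mammary adenocarcinoma cells (5 · 10^3) seeded in 24-well plates in RPMI-1640 with 10% fetal calf serum, penicillin (50 unit/mL) and streptomycin, 37 C, 5% CO2. Compounds added 3 h after plating. After 24 h exposure, medium replaced and cultures incubated a further 72 h. Cell population measured by MTT absorbance. IC50 values calculated from the data.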
# [2] = system: MCF7; experiment: Percent control of human mammary adenocarcinoma MCF-7 cell line proliferation at 300 ng/mL; assay type: functional; in short: as §1
# [3] = system: MCF7; experiment: Percent control of human mammary adenocarcinoma MCF-7 cell line proliferation at 30 ng/mL; assay type: functional; in short: as §1
# [4] = system: MCF7; experiment: Concentration required to inhibit proliferation of human mammary adenocarcinoma MCF-7 cell line was determined using MTT assay; assay type: functional, cell-based; in short: as §1
# [5] = system: MCF7; experiment: Percent control of human mammary adenocarcinoma MCF-7 cell line proliferation at 0.3 ng/mL; assay type: functional; in short: as §1
IC50 [4],SMILES,Control [1],Control [2],Control [3],Control [5]
0.109 µg/mL,COc1cccc2c1C(=O)c1c(O)c3c(c(O)c1C2=O)C[C@@](O)(C(C)=O)C[C@@H]3OC1CC(/N=c2/c(O)c(O)/c2=N/C2CC(O[C@@H]3C[C@@](O)(C(C)=O)Cc4c(O)c5c(c(O)c43)C(=O)c3c(OC)cccc3C5=O)OC(C)C2O)C(O)C(C)O1 (stereo partly drawn),72.7%,42%,60.7%,
> 0.3 µg/mL,COc1cccc2c1C(=O)c1c(O)c3c(c(O)c1C2=O)C[C@@](O)(C(=O)CO)C[C@@H]3OC1CC(/N=c2/c(O)c(O)/c2=N/C2CC(O[C@@H]3C[C@@](O)(C(=O)CO)Cc4c(O)c5c(c(O)c43)C(=O)c3c(OC)cccc3C5=O)OC(C)C2O)C(O)C(C)O1 (stereo partly drawn),88%,68.4%,84.5%,
> 0.3 µg/mL,COc1cccc2c1C(=O)c1c(O)c3c(c(O)c1C2=O)C[C@@](O)(C(=O)CO)C[C@@H]3OC1CC(/N=c2/c(O)c(O)/c2=N\CCCCCC/N=c2\c(O)c(O)\c2=N\C2CC(O[C@H]3C[C@](O)(C(=O)CO)Cc4c(O)c5c(c(O)c43)C(=O)c3c(OC)cccc3C5=O)OC(C)C2O)C(O)C(C)O1 (stereo partly drawn),87%,82.4%,86.1%,
0.087 µg/mL,COc1cccc2c1C(=O)c1c(O)c3c(c(O)c1C2=O)C[C@@](O)(C(C)=O)C[C@@H]3OC1CC(/N=c2/c(O)c(O)/c2=N\CCCCCC/N=c2\c(O)c(O)\c2=N\C2CC(O[C@H]3C[C@](O)(C(C)=O)Cc4c(O)c5c(c(O)c43)C(=O)c3c(OC)cccc3C5=O)OC(C)C2O)C(O)C(C)O1 (stereo partly drawn),104%,32%,50%,

# The next lines start with the compound.
SMILES,IC50 [4],Control [1],Control [2],Control [3],Control [5]
COc1c(NC2CC(O[C@H]3C[C@](O)(C(C)=O)Cc4c(O)c5c(c(O)c43)C(=O)c3c(O)cccc3C5=O)OC(C)C2O)c(=O)c1=O (stereo partly drawn),0.299 µg/mL,89.7%,46.3%,81%,
CC(=O)[C@]1(O)Cc2c(O)c3c(c(O)c2[C@@H](OC2CC(N)C(O)C(C)O2)C1)C(=O)c1c(O)cccc1C3=O.Cl (stereo partly drawn),0.0483 µg/mL,93.2%,9.1%,77%,107%
COc1cccc2c1C(=O)c1c(O)c3c(c(O)c1C2=O)C[C@@](O)(C(C)=O)C[C@@H]3OC1CC(Nc2c(OC)c(=O)c2=O)C(O)C(C)O1 (stereo in doubt; 5),> 0.3 µg/mL,85%,77.8%,74.7%,
COc1cccc2c1C(=O)c1c(O)c3c(c(O)c1C2=O)C[C@@](O)(C(=O)CO)C[C@@H]3O[C@H]1C[C@H](N)[C@H](O)[C@H](C)O1.Cl [DOXORUBICIN HYDROCHLORIDE],,41%,14.9%,35.3%,74.7%
